Data as given in ChEMBL document CHEMBL2062375, “Discovery of an orally efficacious inhibitor of anaplastic lymphoma kinase” (J Med Chem, 2012).

Experiments:
[1] = Volume of distribution in SCID mouse at 1 mg/kg, iv; type: ADME, organism-based; parameters: dose 1 mg/kg, route intravenous; conditions: in vivo
Summary of the method: (§1)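 Mouse IV PK: lateral tail vein dosing, 100 μL in 3% DMSO/30% Solutol/67% PBS; trunk blood from three mice per time point over 6 h. Plasma precipitated with acetonitrile, drug quantified by LCMS/MS against internal standard; noncompartmental analysis.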

[2] = Volume of distribution in CD-1 mouse at 1 mg/kg, iv; type: ADME, organism-based; parameters: dose 1 mg/kg, route intravenous; conditions: in vivo; summary of the method: as §1
[3] = Half life in cynomolgus monkey at 1 mg/kg, iv; type: ADME, organism-based, Macaca fascicularis; parameters: dose 1 mg/kg, route intravenous; conditions: in vivo
Summary of the method: (§2)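 Dog and monkey PK. IV 0.5 mL/kg in 40% HPβCD via the saphenous vein. Oral dosing was 1 mL/kg by gavage in dogs and 2 mL/kg by nasogastric tube in monkeys, after an overnight fast. Serial femoral-vein blood was taken into heparin over 24 h. Plasma was acetonitrile-precipitated and analysed by LC-MS/MS. Parameters were noncompartmental, n = 3, mean ± SEM.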

[4] = Volume of distribution in cynomolgus monkey at 1 mg/kg, iv; type: ADME, organism-based, Macaca fascicularis; parameters: dose 1 mg/kg, route intravenous; conditions: in vivo
Summary of the method: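 IV PK: rats via lateral tail vein (1 mL/kg; 3% DMSO/30% Solutol/67% PBS), serial tail-vein blood over 6 h. Dogs and monkeys via saphenous vein (0.5 mL/kg in 40% HPβCD), femoral-vein blood over 24 h. Acetonitrile protein precipitation, LCMS/MS; noncompartmental parameters from individual animals, n = 3, mean ± SEM.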

[5] = Cmax in CD-1 mouse at 10 mg/kg, po; type: ADME, organism-based; parameters: dose 10 mg/kg, route oral; conditions: in vivo
Summary of the method: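 Mouse PK. IV via the lateral tail vein in 3% DMSO/30% Solutol/67% PBS, or oral gavage in 100% PEG400, 100 μL dose volume, after an overnight fast. Trunk blood was taken from three mice per time point over 6 h. Plasma was acetonitrile-precipitated and analysed by LC-MS/MS. Parameters were derived noncompartmentally.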

[6] = Tmax in Sprague-Dawley rat at 10 mg/kg, po; type: ADME, organism-based; parameters: dose 10 mg/kg, route oral; conditions: in vivo
Summary of the method: (§3)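 PK: overnight-fasted animals. Rat oral gavage 5 mL/kg in 40% HPβCD, serial tail-vein blood over 6 h. Dog oral gavage 1 mL/kg, monkey nasogastric 2 mL/kg, femoral-vein blood over 24 h. Plasma protein-precipitated with acetonitrile, LCMS/MS with internal standard; noncompartmental analysis, individual animals n = 3, mean ± SEM.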

[7] = AUC in Sprague-Dawley rat at 10 mg/kg, po; type: ADME, organism-based; parameters: dose 10 mg/kg, route oral; conditions: plasma
Summary of the method: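 Rat PK. IV via the lateral tail vein, 1 mL/kg in 3% DMSO/30% Solutol/67% PBS, or oral gavage at 5 mL/kg in 40% HPβCD, after an overnight fast. Serial tail-vein blood was taken into heparin over 6 h. Plasma was acetonitrile-precipitated and analysed by LC-MS/MS. Parameters were noncompartmental, n = 3, mean ± SEM.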

[8] = Oral bioavailability in Beagle dog at 10 mg/kg; type: ADME, organism-based, Canis lupus familiaris; conditions: in vivo; summary of the method: as §3
[9] = Cmax in cynomolgus monkey at 10 mg/kg, po; type: ADME, organism-based, Macaca fascicularis; parameters: dose 10 mg/kg, route oral; conditions: in vivo; summary of the method: as §2
[10] = Tmax in cynomolgus monkey at 10 mg/kg, po; type: ADME, organism-based, Macaca fascicularis; parameters: dose 10 mg/kg, route oral; conditions: in vivo; summary of the method: as §3
[11] = Cmax in rat at 30 mg/kg, po; type: ADME, organism-based; parameters: dose 30 mg/kg, route oral; conditions: in vivo
Summary of the method: (§4)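 Rat oral dose escalation at 10, 30, 55 and 100 mg/kg. Gavage at 5 mL/kg in 40% HPβCD after an overnight fast. Serial tail-vein blood was drawn into heparinized tubes. Plasma was protein-precipitated with acetonitrile and assayed by LC-MS/MS. Cmax and AUC0–12 were derived noncompartmentally; n = 2 at 10 mg/kg.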

[12] = AUC (0 to 12 hrs) in rat 30 mg/kg, po; type: ADME, organism-based; parameters: time < 12 hr, dose 30 mg/kg, route oral; conditions: plasma; summary of the method: as §4
[13] = test system: Mus musculus; assay: Toxicity in SCID mouse xenografted with human KARPAS299 cells expressing NPM-ALK assessed as effect on body weight at 10 to 30 mg/kg, po bid; type: organism-based, KARPAS-299; parameters: dose 10-30 mg/kg, route oral; conditions: in vivo
Summary of the method: (§5)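 Female SCID/beige mice (6–8 weeks), Karpas-299 cells implanted sc in left flank; at ~600 mm³ randomized (8–10/group), dosed orally in PEG400, 100 μL, b.i.d. for 12 days. Body weight every 2–3 days; plasma and tumor sampled 2 h after final dose, drug by LCMS/MS; Mann–Whitney rank sum statistics.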

[14] = Plasma concentration in SCID/beige mouse xenografted with human KARPAS299 cells expressing NPM-ALK at 10 mg/kg, po bid after 2 hrs post last dose by LC-MS/MS analysis; type: ADME, organism-based, KARPAS-299; parameters: dose 10 mg/kg, route oral; summary of the method: as §5
[15] = Drug level in SCID/beige mouse tumor xenografted with human KARPAS299 cells expressing NPM-ALK at 30 mg/kg, po bid after 2 hrs post last dose by LC-MS/MS analysis; type: ADME, organism-based, Neoplasm, KARPAS-299; parameters: dose 30 mg/kg, route oral; conditions: read-out: Drug uptake
Summary of the method: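 Female SCID/beige mice, 6–8 weeks old, implanted sc in the left flank with exponentially growing Karpas-299 cells. At about 600 mm³ tumours, mice were randomized (8–10/group) and given PEG400 vehicle or compound orally b.i.d., 100 μL, for 12 days. Tumour volume (0.5236LW(L+W)/2) and body weight were recorded every 2–3 days; Mann–Whitney test. Plasma and tumour levels were measured by LC-MS/MS 2 h after the final dose, mean ± SEM.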

[16] = test system: Mus musculus; assay: Toxicity in SCID mouse xenografted with human KARPAS299 cells expressing NPM-ALK assessed as overt toxicity at 10 to 30 mg/kg, po bid; type: organism-based, KARPAS-299; parameters: dose 10-30 mg/kg, route oral; conditions: in vivo; summary of the method: as §5
[17] = test system: Rattus norvegicus; assay: Ratio of AUC (0 to 12 h) at 10 mg/kg, po to AUC (0 to 12 h) at 100 mg/kg, po in rat; type: ADME, organism-based; conditions: in vivo
Summary of the method: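 Oral dose-escalation PK study in rats at 10, 30, 55 and 100 mg/kg. […] The ratio compares the 10 mg/kg value with the 100 mg/kg value.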

[18] = Plasma concentration in SCID mouse xenografted with human KARPAS299 cells expressing NPM-ALK at 30 mg/kg, po after 24 hrs by LC-MS/MS analysis; type: ADME, organism-based, KARPAS-299; parameters: dose 30 mg/kg, route oral
Summary of the method: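 Pharmacodynamic study: SCID mice bearing subcutaneous Karpas-299 xenografts given single 30 mg/kg oral dose; plasma drug levels measured by LCMS/MS, reported as mean ± SEM.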

[19] = Plasma concentration in SCID/beige mouse xenografted with human KARPAS299 cells expressing NPM-ALK at 30 mg/kg, po bid after 2 hrs post last dose by LC-MS/MS analysis; type: ADME, organism-based, KARPAS-299; parameters: dose 30 mg/kg, route oral; summary of the method: as §5
[20] = target: NUAK family SNF1-like kinase 1 (Homo sapiens, UniProt O60285); assay: Inhibition of human ARK5
[21] = target: Serine/threonine-protein kinase Chk2 (Homo sapiens, UniProt O96017); assay: Inhibition of human CHK2
Summary of the method: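 Commercial activity-assay panel of 259 kinases. Each kinase was first screened at 1 μM, and those inhibited by ≥90% went on to full IC50 determination.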

[22] = target: Receptor-type tyrosine-protein kinase FLT3 (Homo sapiens, UniProt P36888); assay: Inhibition of human Flt3
Summary of the method: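 Millipore KinaseProfiler activity assays on a 259-kinase panel; kinases inhibited by ≥90% at 1 μM then taken to full IC50 determination.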

[23] = target: Ribosomal protein S6 kinase alpha-2 (Homo sapiens, UniProt Q15349); conditions: 1 uM
[24] = target: Receptor-type tyrosine-protein kinase FLT3 (Homo sapiens) (UniProt P36888); conditions: 1 uM
[25] = target: Vascular endothelial growth factor receptor 3 (Homo sapiens, UniProt P35916); conditions: 1 uM
Chain of Vascular endothelial growth factor receptor 3 (P35916 whole entry): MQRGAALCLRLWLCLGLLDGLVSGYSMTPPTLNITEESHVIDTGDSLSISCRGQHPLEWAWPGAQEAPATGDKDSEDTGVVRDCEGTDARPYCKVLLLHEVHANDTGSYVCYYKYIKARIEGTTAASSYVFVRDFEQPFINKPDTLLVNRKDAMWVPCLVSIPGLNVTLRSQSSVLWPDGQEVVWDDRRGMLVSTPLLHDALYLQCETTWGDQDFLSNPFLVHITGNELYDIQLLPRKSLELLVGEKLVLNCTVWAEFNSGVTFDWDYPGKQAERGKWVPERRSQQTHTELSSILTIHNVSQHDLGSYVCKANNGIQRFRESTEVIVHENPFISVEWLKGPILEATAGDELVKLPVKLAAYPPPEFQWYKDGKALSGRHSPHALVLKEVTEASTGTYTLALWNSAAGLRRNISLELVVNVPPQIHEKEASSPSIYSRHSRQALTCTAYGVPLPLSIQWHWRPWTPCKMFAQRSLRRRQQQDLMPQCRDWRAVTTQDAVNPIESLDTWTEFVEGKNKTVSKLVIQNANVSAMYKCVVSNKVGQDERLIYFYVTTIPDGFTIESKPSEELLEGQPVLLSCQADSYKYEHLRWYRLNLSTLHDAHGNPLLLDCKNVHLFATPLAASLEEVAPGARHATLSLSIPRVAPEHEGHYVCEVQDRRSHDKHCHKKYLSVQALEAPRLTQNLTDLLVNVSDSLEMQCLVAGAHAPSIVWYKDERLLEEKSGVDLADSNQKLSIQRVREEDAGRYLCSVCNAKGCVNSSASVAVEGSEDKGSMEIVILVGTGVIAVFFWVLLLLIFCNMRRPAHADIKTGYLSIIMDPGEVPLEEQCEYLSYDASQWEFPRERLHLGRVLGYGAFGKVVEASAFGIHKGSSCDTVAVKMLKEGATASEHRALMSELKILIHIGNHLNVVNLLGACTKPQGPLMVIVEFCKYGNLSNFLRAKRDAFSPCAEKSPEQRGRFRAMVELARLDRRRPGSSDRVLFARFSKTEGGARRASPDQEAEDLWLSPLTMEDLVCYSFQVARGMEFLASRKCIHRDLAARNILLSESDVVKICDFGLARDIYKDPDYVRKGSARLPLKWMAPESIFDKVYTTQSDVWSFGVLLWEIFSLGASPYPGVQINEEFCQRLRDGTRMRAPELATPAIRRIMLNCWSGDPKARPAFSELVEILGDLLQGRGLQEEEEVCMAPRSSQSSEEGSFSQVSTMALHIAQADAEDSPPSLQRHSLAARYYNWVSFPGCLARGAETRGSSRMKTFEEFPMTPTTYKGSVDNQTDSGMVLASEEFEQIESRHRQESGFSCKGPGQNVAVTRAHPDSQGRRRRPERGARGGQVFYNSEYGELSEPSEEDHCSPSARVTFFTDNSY

Chain of Receptor-type tyrosine-protein kinase FLT3 (Homo sapiens) (P36888 whole entry): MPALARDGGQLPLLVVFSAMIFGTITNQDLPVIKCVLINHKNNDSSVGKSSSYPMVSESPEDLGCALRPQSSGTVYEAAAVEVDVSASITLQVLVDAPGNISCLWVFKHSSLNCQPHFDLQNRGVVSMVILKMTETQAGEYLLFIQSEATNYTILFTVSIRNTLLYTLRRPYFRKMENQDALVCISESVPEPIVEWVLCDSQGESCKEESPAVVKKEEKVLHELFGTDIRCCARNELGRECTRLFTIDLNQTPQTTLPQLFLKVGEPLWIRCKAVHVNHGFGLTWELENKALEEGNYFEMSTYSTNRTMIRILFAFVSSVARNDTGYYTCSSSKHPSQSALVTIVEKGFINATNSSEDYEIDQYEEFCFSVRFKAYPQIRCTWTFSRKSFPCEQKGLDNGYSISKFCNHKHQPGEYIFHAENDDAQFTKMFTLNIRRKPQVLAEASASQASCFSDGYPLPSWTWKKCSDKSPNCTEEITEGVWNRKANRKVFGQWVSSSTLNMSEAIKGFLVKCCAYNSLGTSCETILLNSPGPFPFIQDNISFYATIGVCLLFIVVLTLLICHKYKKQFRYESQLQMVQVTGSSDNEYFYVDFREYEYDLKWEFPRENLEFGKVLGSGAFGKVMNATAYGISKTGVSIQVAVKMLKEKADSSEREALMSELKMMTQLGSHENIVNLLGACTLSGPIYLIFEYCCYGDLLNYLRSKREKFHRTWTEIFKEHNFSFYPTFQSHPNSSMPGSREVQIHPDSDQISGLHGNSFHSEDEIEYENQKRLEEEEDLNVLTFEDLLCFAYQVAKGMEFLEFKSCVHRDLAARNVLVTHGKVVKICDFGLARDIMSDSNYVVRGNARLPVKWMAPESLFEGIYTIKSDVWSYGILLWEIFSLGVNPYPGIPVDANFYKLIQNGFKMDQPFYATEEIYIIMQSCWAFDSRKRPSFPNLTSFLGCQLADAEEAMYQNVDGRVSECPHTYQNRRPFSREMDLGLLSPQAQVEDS
Chain of Receptor-type tyrosine-protein kinase FLT3 (P36888 whole entry): as above
Chain of NUAK family SNF1-like kinase 1 (O60285 whole entry): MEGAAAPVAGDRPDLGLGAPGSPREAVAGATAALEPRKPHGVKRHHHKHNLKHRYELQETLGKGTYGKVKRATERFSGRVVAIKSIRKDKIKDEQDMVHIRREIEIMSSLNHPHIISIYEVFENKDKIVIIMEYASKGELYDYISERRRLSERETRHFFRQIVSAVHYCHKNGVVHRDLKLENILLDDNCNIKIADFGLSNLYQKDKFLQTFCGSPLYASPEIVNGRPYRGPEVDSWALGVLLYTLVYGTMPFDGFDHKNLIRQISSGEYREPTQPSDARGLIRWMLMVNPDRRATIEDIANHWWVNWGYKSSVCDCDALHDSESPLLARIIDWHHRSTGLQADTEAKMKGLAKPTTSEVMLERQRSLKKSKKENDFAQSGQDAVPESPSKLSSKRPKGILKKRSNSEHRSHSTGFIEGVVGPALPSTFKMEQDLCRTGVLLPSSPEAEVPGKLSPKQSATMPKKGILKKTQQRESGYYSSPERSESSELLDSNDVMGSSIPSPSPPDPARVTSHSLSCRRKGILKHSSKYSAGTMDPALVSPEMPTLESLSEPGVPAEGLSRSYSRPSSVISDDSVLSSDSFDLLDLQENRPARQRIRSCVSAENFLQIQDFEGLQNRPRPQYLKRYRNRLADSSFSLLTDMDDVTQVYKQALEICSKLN
Chain of Ribosomal protein S6 kinase alpha-2 (Q15349 whole entry): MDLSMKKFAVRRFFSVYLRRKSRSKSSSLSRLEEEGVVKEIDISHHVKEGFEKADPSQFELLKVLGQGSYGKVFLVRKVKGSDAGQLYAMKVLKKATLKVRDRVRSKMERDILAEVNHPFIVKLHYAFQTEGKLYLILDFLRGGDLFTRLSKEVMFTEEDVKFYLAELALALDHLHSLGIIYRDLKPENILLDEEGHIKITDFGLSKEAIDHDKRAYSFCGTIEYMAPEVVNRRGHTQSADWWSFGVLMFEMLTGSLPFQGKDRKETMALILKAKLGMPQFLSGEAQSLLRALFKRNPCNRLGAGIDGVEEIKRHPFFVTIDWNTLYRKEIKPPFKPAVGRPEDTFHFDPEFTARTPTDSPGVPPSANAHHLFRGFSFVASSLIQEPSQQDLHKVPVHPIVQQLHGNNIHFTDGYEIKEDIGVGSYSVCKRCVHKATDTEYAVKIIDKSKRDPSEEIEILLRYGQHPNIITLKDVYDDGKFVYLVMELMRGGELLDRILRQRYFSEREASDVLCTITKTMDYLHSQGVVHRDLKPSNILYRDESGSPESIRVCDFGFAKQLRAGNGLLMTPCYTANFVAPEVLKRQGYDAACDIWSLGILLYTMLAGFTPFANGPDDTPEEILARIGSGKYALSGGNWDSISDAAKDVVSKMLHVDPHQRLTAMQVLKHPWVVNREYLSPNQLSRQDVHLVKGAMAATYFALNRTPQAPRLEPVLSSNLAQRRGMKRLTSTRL
Chain of Serine/threonine-protein kinase Chk2 (O96017 whole entry): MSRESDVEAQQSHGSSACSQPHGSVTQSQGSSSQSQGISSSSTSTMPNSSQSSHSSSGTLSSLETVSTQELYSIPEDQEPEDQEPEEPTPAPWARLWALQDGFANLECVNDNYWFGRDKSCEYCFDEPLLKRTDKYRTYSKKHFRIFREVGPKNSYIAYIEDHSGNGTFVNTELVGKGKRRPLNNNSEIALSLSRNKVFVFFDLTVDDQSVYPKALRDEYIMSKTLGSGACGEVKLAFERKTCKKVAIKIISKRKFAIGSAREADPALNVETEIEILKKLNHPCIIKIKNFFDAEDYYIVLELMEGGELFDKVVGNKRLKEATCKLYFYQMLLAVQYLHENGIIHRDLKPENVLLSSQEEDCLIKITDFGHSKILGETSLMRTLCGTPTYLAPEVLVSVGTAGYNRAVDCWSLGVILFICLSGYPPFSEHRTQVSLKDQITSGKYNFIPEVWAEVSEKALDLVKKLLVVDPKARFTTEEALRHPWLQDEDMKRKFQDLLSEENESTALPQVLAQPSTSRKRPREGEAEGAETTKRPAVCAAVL

COc1c(Nc2ncc(Cl)c(N[C@H]3[C@@H](C(N)=O)[C@@H]4C=C[C@H]3C4)n2)ccc2c1CC[C@@H](N1CCOCC1)CC2
Vd [1]: 0.8 L/kg
Vd [2]: 1.8 L/kg
half-life [3]: 1.2 h
Vd [4]: 2.9 L/kg
Cmax [5]: 880 ng/mL
Tmax [6]: 1.3 h
AUC [7]: 4830 ng·h/mL
bioavailability [8]: 52%
Cmax [9]: 170 ng/mL
Tmax [10]: 4.7 h
Cmax [11]: 1010 ng/mL
AUC(0-t) at 12 h [12]: 10900 ng·h/mL
Activity [13]: Non-toxic
concentration at 2 h [14]: 1960 ng/mL
concentration at 2 h [15]: 4040 ng/g
Activity [16]: Non-toxic
Ratio [17]: 15
concentration at 24 h [18]: 12 ng/mL
concentration at 2 h [19]: 4270 ng/mL
IC50 [20]: 26 nM
IC50 [21]: 29 nM
IC50 [22]: 88 nM
inhibition [23]: > 90%
inhibition [24]: > 90%
inhibition [25]: > 90%
